# Measured values: ChEMBL document CHEMBL3085690, “Naturally occurring antimicrobial peptide OH-CATH30 selectively regulates the innate immune response to protect against sepsis” (J Med Chem, 2013)
# Activity calls are given as the source filed them. The calls are words filed in the database; no cut-off is given here. Peptide text beside a SMILES is read from it.
# Legend:
# Mus musculus [1] = assay: Stimulation of innate immune response in Kunming mouse assessed as increase of leukocytes in peritoneal lavage at 10 mg/kg, ip after 5 hrs; assay type: functional, organism-based; design: dose 10 mg/kg
# In short: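 Female Kunming mice were given peptide ip at 10 mg/kg. At 5 h, peritoneal cells were recovered by lavage with 2 mL PBS and counted. Cells were stained with anti-F4/80-PE and GR1-FITC for 30 min at room temperature and typed by flow cytometry: neutrophils GR1+/F4/80−, resident monocytes/macrophages GR1−/F4/80+, inflammatory monocytes GR1+/F4/80+. Data are mean ± SD from three mice, unpaired t test.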
# Mus musculus [2] = assay: Stimulation of innate immune response in neutropenic Kunming mouse infected with Pseudomonas aeruginosa ATCC 27853 assessed as reduction of bacterial burden in peritoneal lavage at 10 mg/kg, ip relative to control; assay type: functional; design: scale not given: the % may be the effect or the level left; details: route intraperitoneal
# In short: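 Mice were made neutropenic with cyclophosphamide ip, 150 mg/kg on day 0 and 100 mg/kg on day 3. Peptide was given ip at 10 mg/kg 5 h before ip bacterial infection on day 5 (n = 10). Viable bacteria in the peritoneal cavity were counted 8 h after inoculation, and groups were compared by unpaired t test.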
# RAW264.7 [3] = assay: Inhibition of LPS-induced IL-6 production in mouse RAW264.7 cells 2 to 50 ug/ml after 6 hrs by ELISA; assay type: functional, cell-based
# BMDM [4] = assay: Increase of CXCL2 production in mouse BMDM after 6 hrs by ELISA in presence of TLR4/MD2 Ab; assay type: functional
# [5] = Increase of CXCL2 production in mouse BMDM after 6 hrs by ELISA in presence of JNK inhibitor SP600125; assay type: functional
# Mus musculus [6] = assay: Stimulation of innate immune response in Kunming mouse assessed as protection against bacteria-induced mortality by measuring survival rate at 10 mg/kg, ip measured up to 7 days; assay type: functional, organism-based; design: dose 10 mg/kg
# [7] = Increase of CXCL2 protein level in mouse BMDM at 10 ug/ml after 18 hrs by ELISA; assay type: functional
# In short: (§1)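 Bone marrow-derived macrophages (RPMI 1640, 10% FCS, 20% L929-conditioned medium) stimulated with peptide for 18 h. Cytokines and chemokines in culture supernatant quantified by sandwich ELISA. Mean ± SD from three independent experiments, unpaired t test.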
# [8] = Increase of CXCL2 production in mouse BMDM after 6 hrs by ELISA in presence of MEK1/2 inhibitor U0126; assay type: functional
# Mus musculus [9] = species: Mus musculus; assay: Activation of JNK in mouse BMDM assessed as phosphorylation at 10 ug/ml by Western blotting
# In short: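 BMDMs cultured in RPMI 1640 with 10% FCS and 20% L929-conditioned medium. Lysates separated by 10% SDS-PAGE, blotted to PVDF and blocked in 5% BSA. Probed for phospho-JNK/JNK or phospho-p38/p38, then HRP goat anti-rabbit IgG, chemiluminescence read-out.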
# BMDM [10] = assay: Increase of CXCL2 production in mouse BMDM after 6 hrs by ELISA in presence of pertussis toxin; assay type: functional
# In short: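 BMDMs (bone marrow cells in RPMI 1640 with 10% FCS and 20% L929-conditioned medium) were preincubated 30 min with pertussis toxin (100 ng/mL), then stimulated with peptide for 6 h. CXCL2 in the supernatant was measured by ELISA. Mean ± SEM from three independent experiments, unpaired t test.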
# [11] = biological target: Transcription factor p65 (Mus musculus) (UniProt Q04207); assay: Activation of NFkappaB p65 in mouse BMDM assessed as phosphorylation at 10 ug/ml after 15 to 30 mins by Western blotting
# In short: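 BMDMs came from mouse bone marrow cultured in RPMI 1640 with 10% FCS and 20% L929-conditioned medium. After treatment, lysates were run on 10% SDS−PAGE, transferred to PVDF, blocked with 5% BSA, and probed for phospho-p65. Detection used an HRP anti-rabbit IgG secondary and chemiluminescence.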
# BMDM [12] = assay: Increase of IL-6 protein level in mouse BMDM at 20 ug/ml after 18 hrs by ELISA; assay type: functional; in short: as §1
# [13] = Cytotoxicity against mouse BMDM at 5 to 20 ug/ml by MTT assay
# BMDM [14] = assay: Induction of CXCL1 mRNA up-regulation in mouse BMDM at 20 ug/ml after 3 hrs by qRT-PCR analysis; assay type: functional
# In short: (§2)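 Murine BMDMs stimulated with peptide, then target mRNA quantified by qRT-PCR. Expression normalized to GAPDH, with untreated cells set to 1.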
# BMDM [15] = assay: Increase of IL-10 protein level in mouse BMDM at 20 ug/ml after 18 hrs by ELISA; assay type: functional; in short: as §1
# BMDM [16] = assay: Induction of CXCL5 mRNA up-regulation in mouse BMDM at 20 ug/ml after 3 hrs by qRT-PCR analysis; assay type: functional; in short: as §2
# Mus musculus [17] = assay: Stimulation of innate immune response in Kunming mouse assessed as protection against CLP-induced mortality by measuring survival rate at 10 mg/kg, ip administered 2 hrs before bacterial infection measured up to 7 days; assay type: functional; details: route intraperitoneal
# BMDM [18] = assay: Increase of CXCL2 protein level in mouse BMDM at 20 ug/ml after 18 hrs by ELISA; assay type: functional; in short: as §1
# BMDM [19] = assay: Increase of CXCL1 protein level in mouse BMDM at 20 ug/ml after 18 hrs by ELISA; assay type: functional; in short: as §1
# [20] = Induction of IL-6 mRNA up-regulation in mouse BMDM at 20 ug/ml after 3 hrs by qRT-PCR analysis relative to control; assay type: functional; in short: as §2
# Mus musculus [21] = assay: Stimulation of innate immune response in Kunming mouse infected with Pseudomonas aeruginosa ATCC 27853 assessed as effect on IL-6 production in peritoneal lavage at 10 mg/kg, ip after 5 hrs by ELISA; assay type: functional, organism-based; design: dose 10 mg/kg
# RAW264.7 [22] = assay: Inhibition of LPS-induced TNFalpha production in mouse RAW264.7 cells 2 to 50 ug/ml after 6 hrs by ELISA; assay type: functional, cell-based
# Mus musculus [23] = assay: Stimulation of innate immune response in Kunming mouse assessed as increase of CXCL2 level in peritoneal lavage at 10 mg/kg, ip after 5 hrs; assay type: functional, organism-based; design: dose 10 mg/kg
# In short: (§3)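 Female Kunming mice (18−22 g) received a single ip injection of peptide at 10 mg/kg in sterile saline. Peritoneal lavage was collected in 2 mL of cold sterile saline 5 h later, and cytokines and chemokines were measured by ELISA. Data are mean ± SD from four mice, compared by unpaired t test.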
# RAW264.7 [24] = assay: Inhibition of LPS-induced nitric oxide production in mouse RAW264.7 cells 2 to 50 ug/ml after 6 hrs by ELISA; assay type: functional, cell-based
# Mus musculus [25] = assay: Stimulation of innate immune response in Kunming mouse assessed as increase of IL-6 level in peritoneal lavage at 10 mg/kg, ip after 5 hrs; assay type: functional, organism-based; design: dose 10 mg/kg; in short: as §3
# Sequence of Transcription factor p65 (Mus musculus) (Q04207 whole entry): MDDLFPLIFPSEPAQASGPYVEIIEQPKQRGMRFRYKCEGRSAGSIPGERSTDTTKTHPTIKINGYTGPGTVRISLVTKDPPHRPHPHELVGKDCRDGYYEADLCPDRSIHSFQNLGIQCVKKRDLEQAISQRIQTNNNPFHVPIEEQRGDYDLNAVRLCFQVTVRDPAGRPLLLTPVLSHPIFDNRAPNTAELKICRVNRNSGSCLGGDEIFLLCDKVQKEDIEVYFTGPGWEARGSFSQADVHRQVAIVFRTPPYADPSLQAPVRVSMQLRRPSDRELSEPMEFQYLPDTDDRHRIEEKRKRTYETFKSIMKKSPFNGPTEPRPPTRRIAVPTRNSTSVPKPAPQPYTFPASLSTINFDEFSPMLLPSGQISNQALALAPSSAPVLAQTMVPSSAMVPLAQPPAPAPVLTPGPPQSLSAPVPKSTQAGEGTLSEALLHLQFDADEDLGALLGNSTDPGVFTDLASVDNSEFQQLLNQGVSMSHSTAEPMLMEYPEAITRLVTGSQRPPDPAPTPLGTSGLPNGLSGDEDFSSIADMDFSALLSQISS
compound,measurement,setting,value
CC[C@H](C)[C@H](NC(=O)[C@@H](NC(=O)[C@H](CCCNC(=N)N)NC(=O)[C@@H]1CCCN1C(=O)[C@H](CCCCN)NC(=O)[C@H](CCCCN)NC(=O)[C@H](Cc1ccccc1)NC(=O)[C@H](Cc1ccccc1)NC(=O)[C@H](CCCCN)NC(=O)[C@H](CCCCN)NC(=O)[C@H](C)NC(=O)[C@H](CCCNC(=N)N)NC(=O)[C@H](CCCCN)NC(=O)[C@H](CCCCN)NC(=O)[C@@H](NC(=O)[C@H](CO)NC(=O)[C@H](CC(N)=O)NC(=O)[C@H](CCCCN)NC(=O)[C@H](CC(C)C)NC(=O)[C@H](CCCCN)NC(=O)[C@H](CCCCN)NC(=O)[C@H](Cc1ccccc1)NC(=O)[C@H](Cc1ccccc1)NC(=O)[C@@H](N)CCCCN)C(C)C)C(C)C)C(=O)NCC(=O)N[C@H](C(=O)N[C@@H](CO)C(=O)N[C@H](C(=O)N1CCC[C@H]1C(=O)N[C@@H](Cc1ccccc1)C(=O)O)[C@@H](C)CC)C(C)C (H-KFFKKLKNSVKKRAKKFFKKPRVIGVSIPF-OH),Activity,Mus musculus [1],Active
same,Activity,Mus musculus [2],40%
same,inhibition,RAW264.7 [3],Active
same,Activity,BMDM [4],inactive
same,Activity,[5],952 pg/mL
same,Activity,Mus musculus [6],inactive
same,Activity,[7],1450 pg/mL
same,Activity,[8],979.6 pg/mL
same,Activity,Mus musculus [9],Active
same,Activity,BMDM [10],inactive
same,Activity,[11],inactive
same,Activity,BMDM [12],inactive
same,Activity,[13],Non-toxic
same,Activity,BMDM [14],Active
same,Activity,BMDM [15],Active
same,Activity,BMDM [16],Active
same,survival at 10 mg/kg,Mus musculus [17],40%
same,Activity,BMDM [18],Active
same,Activity,BMDM [19],Active
same,fold change (FC),[20],4.5
same,Activity,Mus musculus [21],inactive
same,inhibition,RAW264.7 [22],Active
same,Activity,Mus musculus [23],Active
same,inhibition,RAW264.7 [24],Active
same,Activity,Mus musculus [25],inactive
